Assay results reported in ChEMBL document CHEMBL1777800, “Novel diarylheptanoids as inhibitors of TNF-α production” (Bioorg Med Chem Lett, 2011).
Active and inactive are the calls of the source. No cut-off for these calls is given here.

Columns and labels:
Blood = test: Antiinflammatory activity in human whole blood assessed as inhibition of LPS-induced TNFalpha production at 10 uM treated for 30 mins followed by 5 hrs LPS challenge by ELISA-based WBCCS assay; type: functional
Summary of the method: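 Human whole blood cells exposed to compound 30 min, then LPS-stimulated; supernatants collected after 5 h and TNF-α determined by ELISA; expressed as percent inhibition.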

PBMC [1] = test: Antiinflammatory activity in human PBMC assessed as inhibition of LPS-induced TNFalpha production treated for 30 mins followed by 5 hrs LPS challenge by ELISA assay; type: functional, cell-based
Summary of the method: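 Human PBMC pre-treated with compound (0.03–100 µM) for 30 min, then LPS-stimulated 5 h; TNF-α measured. Controls: DMSO vehicle with LPS, unstimulated cells, rolipram standard. Mean ± S.E.M. of three experiments; IC50 from concentration–response.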

PBMC [2] = test: Cytotoxicity against human PBMC by MTS assay; type: cell-based
Summary of the method: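 Viability of human PBMC determined by MTS across the concentrations tested in the LPS-stimulated TNF-α assay.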

Mus musculus = test: Antiinflammatory activity in BALB/c mouse assessed as inhibition of LPS-induced TNFalpha production in plasma at 100 mg/kg, po by ELISA; type: functional
Summary of the method: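 BALB/c mice dosed orally, vehicle 0.5% carboxymethylcellulose, rolipram as standard; LPS given 1 h later. Blood drawn 1.5 h after LPS; plasma TNF-α quantified by ELISA.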

Structure (SMILES)	inhibition at 10 µM (Blood) [%]	other results
CN(C)c1ccc(CCC(=O)CC(O)CCc2cccnc2)cc1 (stereo not drawn)	0	–
Cc1cccc(CCC(=O)CC(O)CCc2cccnc2)c1 (stereo not drawn)	11	–
Cc1cccc(CCC(=O)/C=C/CCc2cccnc2)c1	25	–
O=C(CCc1ccccc1)CC(O)CCc1cccnc1 (stereo not drawn)	3	–
COc1ccc(COc2ccc(CCC(=O)/C=C/CCc3cccnc3)cc2OC)cc1	40	IC50 (PBMC [1]; read-out: IC50): 24100 nM; IC50 (PBMC [2]): > 100 µM; inhibition in vivo at 100 mg/kg (Mus musculus): 75%
COc1ccc(OC)c(CCC(=O)CC(O)CCc2cccnc2)c1 (stereo not drawn)	0	–
COc1ccc(CCC(=O)CC(O)CCc2cccnc2)cc1OC (stereo not drawn)	18	–
O=C(CCc1ccc(Cl)cc1)CC(O)CCc1cccnc1 (stereo not drawn)	16	–
O=C(/C=C/CCc1cccnc1)CCc1ccccc1	0	–
COc1ccc(COc2ccc(CCC(=O)CC(O)CCc3cccnc3)cc2OC)cc1 (stereo not drawn)	2	–
COc1ccc(CCC(=O)/C=C/CCc2cccnc2)c(OC)c1	56	inhibition (PBMC [1]): Dose-dependent effect; IC50 (PBMC [1]; read-out: IC50): 2000 nM; IC50 (PBMC [2]): 38 µM; inhibition in vivo at 100 mg/kg (Mus musculus): 79%
COc1ccc(COc2cc(CCC(=O)CC(O)CCc3cccnc3)ccc2OC)cc1 (stereo not drawn)	44	IC50 (PBMC [1]; read-out: IC50): 5700 nM; IC50 (PBMC [2]): > 100 µM; inhibition in vivo at 100 mg/kg (Mus musculus): 71%
COc1ccc(COc2cc(CCC(=O)/C=C/CCc3cccnc3)ccc2OC)cc1	19	–
COc1cccc(CCC(=O)CC(O)CCc2cccnc2)c1OC (stereo not drawn)	10	–
O=C(CC(O)CCc1cccnc1)/C(=C\CCc1cccnc1)Cc1ccc(Cl)cc1 (stereo not drawn)	32	–
N#Cc1ccc(CCC(=O)CC(O)CCc2cccnc2)cc1 (stereo not drawn)	35	–
COc1cccc(CCC(=O)/C=C/CCc2cccnc2)c1OC	33	–
O=C(CCc1ccc(F)cc1)CC(O)CCc1cccnc1 (stereo not drawn)	34	–
COc1cc(CCC(=O)/C=C/CCc2cccnc2)cc(OC)c1OC	23	–
COc1ccc(CCC(=O)/C=C/CCc2cccnc2)cc1OC	56	inhibition (PBMC [1]): Dose-dependent effect; IC50 (PBMC [1]; read-out: IC50): 2500 nM; IC50 (PBMC [2]): 80 µM; inhibition in vivo at 100 mg/kg (Mus musculus): 50%
COc1cc(/C=C/C(=O)CC(=O)/C=C/c2ccc(O)c(OC)c2)ccc1O [CURCUMIN]	–	IC50 (PBMC [1]): 2710 nM; inhibition (Mus musculus): inactive
COc1ccc(CCC(=O)CC(O)CCc2cccnc2)c(OC)c1 (stereo not drawn)	22	–
CN(C)c1ccc(CCC(=O)/C=C/CCc2cccnc2)cc1	32	–
COc1cc(CCC(=O)CC(O)CCc2cccnc2)cc(OC)c1OC (stereo not drawn)	12	–
O=C(/C=C/CCc1cccnc1)CCc1ccc(F)cc1	35	–
COc1ccc(OC)c(CCC(=O)/C=C/CCc2cccnc2)c1	0	–
O=C(CCc1ccc2c(c1)OCO2)CC(O)CCc1cccnc1 (stereo not drawn)	41	–
N#Cc1ccc(CCC(=O)/C=C/CCc2cccnc2)cc1	9	–
